Assay [1] concerns Escherichia coli (E. coli). In words: Whole-cell ELISA, biotinylated PCC binding. Particulars: biotinylated PCC at 5 μM; does not express MrkA; Fig. 5C. It is filed as cell-based. The method, boiled down:
(§1)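 10^8 bacteria per test, from overnight cultures at 37 °C with shaking in G-CAA (promotes MrkA) or LB medium. Blocked in PBS-1% BSA (1 h, 37 °C), then incubated with biotinylated PCC in PBS-BSA (1 h, 37 °C). Washed thrice, then streptavidin-HRP (1:1000, 1 h, 37 °C). Developed with TMB, quenched with 2 N H2SO4, absorbance read at 450 nm.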

For assay [2], the system named is MrkA-producing multidrug-resistant K. pneumoniae (strains BAA 1705 & 2146). Kind of assay: Whole-cell ELISA, biotinylated PCC binding. It is filed as cell-based, Klebsiella pneumoniae. To be noted: Fig. 5C; for whole-cell ELISA signal (SAv-HRP, 450 nm): biotinylated PCC at 5 μM; for binding selectivity towards MrkA-expressing K. pneumoniae cells versus non-target bacteria: whole-cell ELISA versus E. coli and S. Typhimurium. The method, boiled down:
as §1

Assay [3] concerns K. pneumoniae cells (strain BAA 1705). Kind of assay: Whole-cell ELISA on cells cultured in G-CAA media or LB. It is filed as cell-based, Klebsiella pneumoniae. To be noted: biotinylated PCC at 50 μM; Fig. S7B.
The subject of assay [4] is MrkA-knockout KPPR1 cells. Kind of assay: Whole-cell ELISA, biotinylated PCC binding. It is filed as cell-based, Klebsiella pneumoniae. Particulars: mrkA (with mrkB and mrkC) knocked out. The method, boiled down: as §1
Assay [5] relates to Salmonella enterica serovar Typhimurium (S. Typhimurium). In words: Whole-cell ELISA, biotinylated PCC binding. Format: cell-based. Particulars: biotinylated PCC at 5 μM; does not express MrkA; Fig. 5C. The method, boiled down: as §1
Assay [6] deals with wild type MrkA-expressing KPPR1 cells (ATCC 43816). In words: Whole-cell ELISA, biotinylated PCC binding. Format: cell-based, Klebsiella pneumoniae. To be noted: biotinylated PCC at 5 μM down to 5 nM; cells cultured in G-CAA media; 1 h 37 °C. The method, boiled down:
as §1

Assay [7] concerns the target T1, full-length recombinant MrkA protein (Klebsiella pneumoniae, UniProt P12267).
T1 sequence (P12267 23-202): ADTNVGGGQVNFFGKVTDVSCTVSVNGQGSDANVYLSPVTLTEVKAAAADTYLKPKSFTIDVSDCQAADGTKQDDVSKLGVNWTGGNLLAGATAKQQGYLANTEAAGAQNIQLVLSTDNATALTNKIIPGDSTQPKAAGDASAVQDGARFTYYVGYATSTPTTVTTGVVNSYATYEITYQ
In words: Sandwich ELISA: immobilised biotinylated PCC captures full-length MrkA. It is filed as binding. A digest of the protocol: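 NeutrAvidin-coated wells were loaded with 2 μM biotinylated PCC (2 h, room temperature), then blocked overnight in 5% milk at 4 °C. Recombinant MrkA (N-terminal 6xHis-SUMO tag) was titrated for 1 h, followed by rabbit anti-His pAb (1:5000, 1 h) and anti-rabbit HRP (1:2000, 1 h). Peroxidase substrate developed for 1–40 min and was quenched with 1 M H2SO4.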

The test system of assay [8] is K. pneumoniae cells (strain BAA 1705). In words: Gentamicin protection assay: phagocytosis and opsonophagocytic killing. It is filed as cell-based, Klebsiella pneumoniae. Particulars: for colony counts at 1 h (phagocytosis), control treatments: AR-PCC only (5 μM, no anti-DNP) or anti-DNP antibody only, triplicate. The method, boiled down:
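Bacteria opsonized with DNP-PCC (5 μM, PBS-1% BSA, 1 h, 37 °C), then anti-DNP (1:1000, 1 h, 37 °C). They infected immortalised mouse BMDMs (RPMI, 10% serum) at MOI 50 for 0.5 h at 37 °C. After washing, gentamicin 100 μg ml−1 was added. At 1 h and 24 h, macrophages were lysed in 0.2% Triton X-100 and CFU plated on LB agar. Triplicate.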

Assay [9] relates to K. pneumoniae cells (strain BAA 2146). In words: Flow cytometry antibody recruitment. Format: cell-based, Klebsiella pneumoniae. Particulars: >18 000 single cells. The method, boiled down:
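Cells grown overnight in G-CAA medium, washed, and incubated with DNP-conjugated PCC. After a wash they were stained with Alexafluor488-labelled anti-DNP antibody, washed, resuspended in PBS and held 2 d at 4 °C. Cytometer calibrated with 3.5 μm fluorescent beads. Excitation 488 nm, emission 530 nm. Gated on single cells, with an unstained FMO control setting the DNP+ gate.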

Entries after “also recorded” stand apart in the source; their conditions may differ. Bridge positions count the residues as written; N and C are the ends. Square brackets hold non-standard residues; d marks the D form. Triazole bridges read from a SMILES are 1,4-linked. Peptide text beside a SMILES is read from it. * marks the point of attachment. Biotin = O=C1N[C@H]2[C@H](CS[C@H]2CCCCC(=O)*)N1; Lys(N3) = [N-]=[N+]=NCCCC[C@H](N)C(=O)O; PEG5 = NCCOCCOCCOCCOCCOCCC(=O)O; Pra = C#CC[C@H](N)C(=O)O Where only a bound is given, the exact number is not on record here.

As to `CC(C)C[C@@H]1NC(=O)[C@@H](NC(=O)CCOCCOCCOCCOCCOCCNC(=O)CCCC[C@@H]2SC[C@@H]3NC(=O)N[C@@H]32)Cc2cn(nn2)CCCC[C@@H](C(N)=O)NC(=O)[C@H](Cc2ccccc2)NC(=O)[C@H](Cc2ccccc2)NC(=O)[C@H](Cc2ccccc2)NC(=O)[C@H](CC(C)C)NC1=O` [cy(LLFFF)] ({Biotin-PEG5}-[Pra]LLFFF[Lys(N3)]-NH2; triazole 1-7), the “whole-cell ELISA signal (SAv-HRP, 450 nm)” value in assay [1] is recorded as “only weak signals”; in [2], “strong signals”; in assay [4] it was “ELISA intensities comparable to baseline”; in [5], “only weak signals”; in assay [6] it was “strong signals”. The “binding selectivity towards MrkA-expressing K. pneumoniae cells versus non-target bacteria” value in assay [2] is reported as “excellent binding selectivity”. Besides, the “whole-cell ELISA binding, G-CAA versus LB culture” value in [3] is “bound K. pneumoniae cells regardless of MrkA-expression level”.
Turning to “2: L-to-A substitution analogue of cy(LLFFF) (ALFFF; macrocycle closed by azidolysine-propargylglycine cyclization; N-terminal Biotin-peg group) [Compound 2]”, the “MrkA binding (ELISA signal) compared to unmodified cy(LLFFF), alanine scan” value in assay [7] (full-length MrkA, N-terminal Biotin-peg PCCs, Fig. 4A) was “Modestly lower binding”.
For the molecule “cy(LLFFF)+R6-DNP (sidechain bridge or staple)”, the “colony counts at 1 h (phagocytosis), control treatments” value (“colony counts at 1 h (phagocytosis)” for short) in [8] is recorded as “None of these treatments elicited phagocytosis above the basal level”.
In the case of cy(LLFFA) (sidechain bridge or staple), the “whole-cell ELISA signal (SAv-HRP, 450 nm)” value in [1] is reported as “low signals”; in [2], “low signals”; in assay [4] it was “ELISA intensities comparable to baseline”; in assay [5], “low signals”; in assay [6] it was “much lower intensities”. Also, in assay [3], the “whole-cell ELISA binding, G-CAA versus LB culture” value is “bound K. pneumoniae cells regardless of MrkA-expression level”.
With “cy(LLFFA)-DNP (sidechain bridge or staple)”, in assay [8], the “colony counts at 1 h (phagocytosis)” value is reported as “None of these treatments elicited phagocytosis above the basal level”.
As to “cy(HNGPT)-DNP (sidechain bridge or staple)”, the “fluorescence intensity (Alexafluor 488 anti-DNP), flow cytometry” value in [9] (control AR-PCC at 50 μM plus anti-DNP, predominantly) is < 1.0 × 10^1.
On to “17: cy(LLFFF) with a hexa-arginine tag (RRRRRRLLFFF; LLFFF closed into a macrocycle by azidolysine-propargylglycine cyclization; N-terminal Biotin-peg group) [Compound 17]”, for which, in [7] (MrkA protein at 250 nM in solutions of 10 and 100% mouse sera, Fig. 4B inset, listed as cy(LLFFF)+R6), the “binding of MrkA protein in mouse sera” value was “bound MrkA protein in solutions of 10 and 100% mouse sera, albeit at lower levels versus in 0% serum; also recorded: binds MrkA protein in the context of sera”. Also, the “binding selectivity towards MrkA-expressing K. pneumoniae cells versus non-target bacteria” value in [2] was “similarly high selectivity”.
In the case of “cy(LLFFF)-DNP (sidechain bridge or staple)”, the “colony counts at 24 h (opsonophagocytic killing)” value in [8] (24 h of incubation, AR-PCC 5 μM plus anti-DNP) is listed as “little to no cell counts”. In addition, in [8], the “colony counts at 1 h (phagocytosis)” value is given as “None of these treatments elicited phagocytosis above the basal level”. Moreover, the “fluorescence (Alexafluor 488 anti-DNP), flow cytometry, versus controls” value in assay [9] (AR-PCC at 1 or 5 μM plus secondary antibody) was “much higher fluorescence”.

(Values after article PMC8157486 (Chemical Science, 2020).)
